This is an account of results in ChEMBL document CHEMBL4706499, “PTG-0861: A novel HDAC6-selective inhibitor as a therapeutic strategy in acute myeloid leukaemia” (Eur J Med Chem, 2020).

Assay [1] concerns MV4-11. As to the kind of experiment: Cytotoxicity against human MV4-11 cells measured after 72 hrs by spectrophotometer method. The assay is classed as functional, cell-based. As to conditions: MV4-11, 72 h.
In another assay the target is T1, Histone deacetylase 6 (Danio rerio, UniProt F8W4B7).
T1 sequence (F8W4B7 whole entry): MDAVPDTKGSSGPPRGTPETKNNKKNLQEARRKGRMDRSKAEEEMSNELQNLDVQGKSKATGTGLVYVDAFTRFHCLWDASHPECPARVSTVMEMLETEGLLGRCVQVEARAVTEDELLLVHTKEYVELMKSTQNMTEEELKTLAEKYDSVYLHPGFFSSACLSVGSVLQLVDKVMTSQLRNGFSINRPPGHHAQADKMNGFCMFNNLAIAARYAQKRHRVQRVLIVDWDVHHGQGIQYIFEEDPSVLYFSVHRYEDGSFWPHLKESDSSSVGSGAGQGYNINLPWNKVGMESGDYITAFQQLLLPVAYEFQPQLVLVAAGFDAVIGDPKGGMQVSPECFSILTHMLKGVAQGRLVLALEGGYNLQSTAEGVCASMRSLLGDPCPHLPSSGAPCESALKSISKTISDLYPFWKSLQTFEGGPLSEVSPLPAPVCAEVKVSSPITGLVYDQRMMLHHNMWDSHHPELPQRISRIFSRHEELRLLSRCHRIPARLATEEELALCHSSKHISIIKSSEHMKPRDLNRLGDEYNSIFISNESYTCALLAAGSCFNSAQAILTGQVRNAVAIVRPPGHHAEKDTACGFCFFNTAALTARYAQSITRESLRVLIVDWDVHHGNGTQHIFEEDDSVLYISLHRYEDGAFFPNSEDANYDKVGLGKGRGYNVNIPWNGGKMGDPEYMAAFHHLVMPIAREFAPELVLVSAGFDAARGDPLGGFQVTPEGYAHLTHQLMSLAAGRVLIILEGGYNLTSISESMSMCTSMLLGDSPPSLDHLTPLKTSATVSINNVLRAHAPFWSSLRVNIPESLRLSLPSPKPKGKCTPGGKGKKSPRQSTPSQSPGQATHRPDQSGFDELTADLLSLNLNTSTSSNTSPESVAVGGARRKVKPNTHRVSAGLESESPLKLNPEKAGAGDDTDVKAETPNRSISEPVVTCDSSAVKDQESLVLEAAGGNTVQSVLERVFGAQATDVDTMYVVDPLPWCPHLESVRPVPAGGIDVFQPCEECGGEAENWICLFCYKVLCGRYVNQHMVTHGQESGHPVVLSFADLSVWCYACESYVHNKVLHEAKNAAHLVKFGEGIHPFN
As to the kind of experiment: Inhibition of N-terminal 6 His-SUMO tagged Zebrafish HDAC6 CD2 domain expressed in Escherichia coli BL21(DE3) RILP pretreated for 10 mins before FITC-M344 addition and measured after 10 mins by fluorescence polarization competition assay.

Assay [2] in a line: Cytotoxicity against human MRC9 cells measured after 72 hrs by spectrophotometer method. As to conditions: MRC9, 72 h. In kind it is cell-based.
Another assay has as its system MM1.S. Briefly: Cytotoxicity against human MM1.S cells measured after 72 hrs by spectrophotometer method. In kind it is functional, cell-based.
In another assay the test system is RPMI-8226. As to the kind of experiment: Cytotoxicity against human RPMI-8226 cells measured after 72 hrs by spectrophotometer method. The following applies: RPMI-8226, 72 h. In kind it is functional, cell-based.
Assay [3] deals with Class 1 histone deacetylase (Homo sapiens) (UniProt Q13547+O15379+Q92769+Q9BY41). Briefly: Inhibition of HDAC class 1 in human MV4-11 cells assessed as upregulation of acetylation of H3 histone at 5 uM measured after 6 hrs by Western blot assay. In kind it is cell-based. Summed up:
(§1)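 MV4-11 cells were exposed to a range of concentrations for 6 h. Protein extracts were run on SDS-PAGE and immunoblotted for acetylated α-tubulin, acetylated histone H3 and acetylated histone H4, with HSC70 as the loading reference. A representative blot of three independent experiments is shown.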

Assay [4] has as its target T2, Protein deacetylase HDAC6 (Homo sapiens) (UniProt Q9UBN7).
T2 sequence (whole entry): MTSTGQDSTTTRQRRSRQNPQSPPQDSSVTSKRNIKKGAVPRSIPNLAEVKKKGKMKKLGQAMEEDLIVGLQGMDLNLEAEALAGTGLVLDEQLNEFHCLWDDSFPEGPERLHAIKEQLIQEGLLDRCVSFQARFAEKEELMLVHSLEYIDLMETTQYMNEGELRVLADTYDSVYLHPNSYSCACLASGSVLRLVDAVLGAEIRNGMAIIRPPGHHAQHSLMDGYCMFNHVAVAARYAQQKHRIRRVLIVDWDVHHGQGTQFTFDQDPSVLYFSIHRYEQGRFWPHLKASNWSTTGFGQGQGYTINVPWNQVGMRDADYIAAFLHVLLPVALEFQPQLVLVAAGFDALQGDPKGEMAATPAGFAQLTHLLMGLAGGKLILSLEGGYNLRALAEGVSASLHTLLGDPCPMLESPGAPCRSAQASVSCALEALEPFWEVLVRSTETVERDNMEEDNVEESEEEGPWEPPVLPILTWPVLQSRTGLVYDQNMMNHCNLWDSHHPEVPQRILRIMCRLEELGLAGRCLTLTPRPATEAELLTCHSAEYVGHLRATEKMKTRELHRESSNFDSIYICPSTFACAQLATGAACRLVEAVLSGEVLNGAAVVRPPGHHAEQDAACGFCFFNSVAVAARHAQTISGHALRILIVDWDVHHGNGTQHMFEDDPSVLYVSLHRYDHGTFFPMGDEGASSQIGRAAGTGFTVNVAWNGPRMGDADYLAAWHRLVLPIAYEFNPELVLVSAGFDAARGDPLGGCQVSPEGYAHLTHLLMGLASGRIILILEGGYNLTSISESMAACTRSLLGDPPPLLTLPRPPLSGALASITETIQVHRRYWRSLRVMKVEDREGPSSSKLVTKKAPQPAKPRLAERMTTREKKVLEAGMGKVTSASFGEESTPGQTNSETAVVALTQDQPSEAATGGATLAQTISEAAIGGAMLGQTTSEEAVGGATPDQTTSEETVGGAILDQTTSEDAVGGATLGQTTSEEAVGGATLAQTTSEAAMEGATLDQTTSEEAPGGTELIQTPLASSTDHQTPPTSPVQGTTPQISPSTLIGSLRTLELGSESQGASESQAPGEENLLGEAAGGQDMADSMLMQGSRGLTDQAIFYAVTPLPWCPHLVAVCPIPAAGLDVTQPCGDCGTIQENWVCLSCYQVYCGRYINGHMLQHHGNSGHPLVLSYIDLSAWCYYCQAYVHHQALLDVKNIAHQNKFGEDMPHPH
Briefly: Inhibition of HDAC6 in human MV4-11 cells assessed as increase in acetylation of alpha tubulin at 0.5 uM measured after 6 hrs by Western blot assay relative to histone H3 acetylation. The assay is classed as cell-based. Summed up:
as §1

The subject of another assay is HUVEC. Briefly: Cytotoxicity against human HUVEC cells measured after 72 hrs by spectrophotometer method. In kind it is cell-based.
Assay [5] addresses T2, Protein deacetylase HDAC6 (Homo sapiens). Briefly: Inhibition of HDAC6 in human MV4-11 cells assessed as increase in acetylation of alpha tubulin at 0.5 uM measured after 6 hrs by Western blot assay relative to histone H4 acetylation. The assay is classed as cell-based. Summed up: as §1
The subject of assay [6] is Fibroblast. Briefly: Cytotoxicity against human fibroblasts measured after 72 hrs by spectrophotometer method. In kind it is cell-based.
In assay [7] the test system is MV4-11. As to the kind of experiment: Induction of apoptosis in human MV4-11 cells assessed as late apoptotic cells at 4 microM measured after 18 hrs by Annexin V/Propidium iodide stain based Flow cytometry assay (reference value: 4.91%). In kind it is functional.
In assay [8] the test system is Fibroblast. Briefly: Cytotoxicity against pooled human fibroblasts measured after 72 hrs by spectrophotometer method. In kind it is cell-based.
The nature of assay [9]: Selectivity ratio of IC50 for full length recombinant human HDAC3 to IC50 for full length recombinant human HDAC6.
Assay [10] in a line: Cytotoxicity against human MRC9 cells. In kind it is functional, cell-based.

Molecules are shown by their SMILES. Calls of active or inactive are those of the source. The calls are words filed in the database; no cut-off is given here.

Chain of Class 1 histone deacetylase (Homo sapiens) (O15379 whole entry, looked up): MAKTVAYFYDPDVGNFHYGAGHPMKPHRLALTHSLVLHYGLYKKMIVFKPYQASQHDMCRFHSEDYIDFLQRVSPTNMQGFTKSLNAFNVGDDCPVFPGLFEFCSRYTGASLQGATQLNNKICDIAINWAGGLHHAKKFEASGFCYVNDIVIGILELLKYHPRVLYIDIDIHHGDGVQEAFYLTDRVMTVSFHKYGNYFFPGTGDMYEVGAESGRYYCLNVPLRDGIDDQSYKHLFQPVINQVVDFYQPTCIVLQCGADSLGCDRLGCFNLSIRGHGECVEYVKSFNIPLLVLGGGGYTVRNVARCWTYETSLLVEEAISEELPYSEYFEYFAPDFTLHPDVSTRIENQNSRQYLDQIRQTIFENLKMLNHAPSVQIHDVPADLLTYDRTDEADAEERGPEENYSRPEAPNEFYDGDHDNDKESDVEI
Chain of Class 1 histone deacetylase (Homo sapiens) (Q13547 whole entry, looked up): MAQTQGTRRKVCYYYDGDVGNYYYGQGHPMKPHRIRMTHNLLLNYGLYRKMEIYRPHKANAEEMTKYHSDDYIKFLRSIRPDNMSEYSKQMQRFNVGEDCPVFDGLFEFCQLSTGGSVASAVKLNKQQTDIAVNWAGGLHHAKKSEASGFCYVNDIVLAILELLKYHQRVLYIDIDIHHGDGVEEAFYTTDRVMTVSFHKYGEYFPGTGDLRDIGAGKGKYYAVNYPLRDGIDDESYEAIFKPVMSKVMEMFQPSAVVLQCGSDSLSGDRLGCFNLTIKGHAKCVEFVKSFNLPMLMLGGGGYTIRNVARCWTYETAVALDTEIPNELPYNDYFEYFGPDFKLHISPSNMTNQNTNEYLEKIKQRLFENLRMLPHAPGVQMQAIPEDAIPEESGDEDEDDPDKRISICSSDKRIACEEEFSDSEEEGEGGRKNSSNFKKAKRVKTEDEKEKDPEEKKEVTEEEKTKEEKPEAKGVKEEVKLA
Chain of Class 1 histone deacetylase (Homo sapiens) (Q92769 whole entry, looked up): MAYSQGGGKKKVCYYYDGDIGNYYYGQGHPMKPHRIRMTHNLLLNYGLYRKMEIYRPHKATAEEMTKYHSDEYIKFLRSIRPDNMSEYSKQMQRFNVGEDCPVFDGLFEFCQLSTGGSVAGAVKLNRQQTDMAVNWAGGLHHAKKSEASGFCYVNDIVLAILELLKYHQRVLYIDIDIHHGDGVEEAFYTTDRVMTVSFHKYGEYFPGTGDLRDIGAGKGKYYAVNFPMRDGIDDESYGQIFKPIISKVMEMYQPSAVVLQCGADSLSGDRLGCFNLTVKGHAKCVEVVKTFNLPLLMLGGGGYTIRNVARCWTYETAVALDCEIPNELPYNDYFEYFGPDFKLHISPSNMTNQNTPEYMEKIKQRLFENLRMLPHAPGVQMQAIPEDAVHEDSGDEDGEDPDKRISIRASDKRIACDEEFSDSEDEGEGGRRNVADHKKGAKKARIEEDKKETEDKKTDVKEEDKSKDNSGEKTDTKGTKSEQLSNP
Chain of Class 1 histone deacetylase (Homo sapiens) (Q9BY41 whole entry, looked up): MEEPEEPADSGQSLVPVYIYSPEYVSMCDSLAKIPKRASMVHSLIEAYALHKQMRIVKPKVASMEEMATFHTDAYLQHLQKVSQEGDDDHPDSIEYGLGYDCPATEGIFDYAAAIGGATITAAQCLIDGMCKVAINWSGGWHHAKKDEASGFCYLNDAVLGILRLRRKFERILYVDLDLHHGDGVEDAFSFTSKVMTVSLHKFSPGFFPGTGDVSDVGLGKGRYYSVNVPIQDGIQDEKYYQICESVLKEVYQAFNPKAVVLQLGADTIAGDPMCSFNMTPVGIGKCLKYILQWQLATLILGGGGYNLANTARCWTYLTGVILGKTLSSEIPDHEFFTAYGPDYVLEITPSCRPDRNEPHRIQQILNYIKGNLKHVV

As for `O=C(CCCCCCNC(=O)c1cnc(N(c2ccccc2)c2ccccc2)nc1)NO` [RICOLINOSTAT], the results for the IC50 (in the assay with MV4-11 [1]; on Histone deacetylase 6; in [2]) were 0.656 µM, 0.09 µM and above 15 µM, respectively.

On to `O=C(CCCCCCNC(=O)c1cnc(N(c2ccccc2)c2ccccc2Cl)nc1)NO` [CITARINOSTAT], for which the IC50 with MM1.S was 1.52 µM; in the assay on RPMI-8226 it was 3.16 µM; in the assay on HUVEC it was 4.9 µM; in the assay with MV4-11 [1], 1.24 µM; in the assay on Fibroblast [6], 5.7 µM; on Histone deacetylase 6, 0.154 µM. The results for the IC50 (in assay [2]; in the assay on Fibroblast [8]) were above 25 µM and 7.4 µM, respectively. Further, in [3], the inhibition entry was “Active”. Also, the result in [4] and in [5] was Active. Further, the Activity in the assay on MV4-11 [7] came to 17%.

As to `CC(C)(C)c1ccc(C(=O)Nc2ccc(C(=O)NO)cc2)cc1`, the Ratio IC50 in assay [9] stood at 7.66. For the same molecule, the IC50 was above 25 µM in assay [10], 0.269 µM at Histone deacetylase 6 and above 25 µM in [2].
